Measurements: article PMC6039259 (Nature medicine, 2018)

Legend:
human recombinant GLP-1R = human recombinant GLP-1R (Homo sapiens, UniProt P43220); test: cAMP production in GLP-1R transfected HEK-293/CRE-LUC/GLP1R cells; format: cell-based
[1] = NLY01 accumulation in brain / BBB penetration; format: in vivo, mice
[2] = system: α-syn PFF injected C57BL6 mice; test: Intrastriatal α-syn PFF mouse model of sporadic PD; format: in vivo
hA53T α-syn Tg mice = test: hA53T α-synuclein transgenic mouse model; format: in vivo
[3] = system: human dopaminergic (DA) neurons; test: Direct α-syn PFF toxicity in human DA neurons; format: cell-based; details: direct treatment of DA neurons, NLY01 1 µM, human α-syn PFF 5 µg/ml
How it was run: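 Viability is read three ways: alamarBlue per kit protocol, LDH activity in culture medium measured spectrophotometrically, and trypan blue counting. For trypan blue, neurons are trypsin-dissociated to single cells and mixed 1:1 with dye. Live and dead cells are counted on an automated cell counter, with three wells per condition.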

primary microglia = test: α-syn PFF-induced activation of primary microglia; format: cell-based, mouse
How it was run: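 Primary mouse microglia, CD11b-selected from P1 mixed glia, are pretreated with test compound (1 μM), then given α-syn PFF (1 μg/ml). PFF is endotoxin-depleted recombinant mouse α-syn, stirred a week at 37 °C and sonicated. For qPCR, total RNA is normalized to β-actin by 2^−ΔΔCt, with n=3 independent cultures. Cytokines in medium collected 18 hrs post-PFF are measured by mouse cytokine ELISA array.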

[4] = system: murine primary cortical cultures; test: α-syn PFF-ACM toxicity in murine primary cortical neurons; format: cell-based, mouse
How it was run: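 Cortical neurons from E15.5 CD1 embryos are grown in B-27 Neurobasal medium on poly-L-lysine. ACM is made by giving astrocytes 24 h of α-syn PFF-MCM, with or without test compound on the microglia. It is collected with protease inhibitors, concentrated about 50X (10 kDa cutoff) and dosed at 15 μg/ml total protein. Nuclei are stained with Hoechst (7 μM) and PI (2 μM) and counted by computer, relative to control wells.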

human DA neurons = test: α-syn PFF-ACM toxicity in human DA neurons; format: cell-based; details: NLY01 applied to the α-syn PFF treated microglia; alamarBlue, LDH, trypan blue, 5 days
primary astrocytes = test: A1 astrocyte induction by α-syn PFF-MCM in primary astrocytes; format: cell-based, mouse
How it was run: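 Primary microglia and astrocytes come from P1 CD1 mouse whole brains. Mixed glia are grown 13 days, then split by CD11b positive selection: the bound fraction is microglia and the pour-off is astrocytes. Microglia get α-syn PFF with PBS or test compound (1 μM). Their conditioned medium is applied to astrocytes for 24 hrs, and GFAP is measured by immunoblot.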

[5] = system: astrocytes of ventral midbrain; test: qPCR of astrocytes from ventral midbrain of α-syn PFF injected mice; format: in vivo
[6] = 3 mg/kg s.c. twice a week for five months

Chain of human recombinant GLP-1R (P43220 24-463): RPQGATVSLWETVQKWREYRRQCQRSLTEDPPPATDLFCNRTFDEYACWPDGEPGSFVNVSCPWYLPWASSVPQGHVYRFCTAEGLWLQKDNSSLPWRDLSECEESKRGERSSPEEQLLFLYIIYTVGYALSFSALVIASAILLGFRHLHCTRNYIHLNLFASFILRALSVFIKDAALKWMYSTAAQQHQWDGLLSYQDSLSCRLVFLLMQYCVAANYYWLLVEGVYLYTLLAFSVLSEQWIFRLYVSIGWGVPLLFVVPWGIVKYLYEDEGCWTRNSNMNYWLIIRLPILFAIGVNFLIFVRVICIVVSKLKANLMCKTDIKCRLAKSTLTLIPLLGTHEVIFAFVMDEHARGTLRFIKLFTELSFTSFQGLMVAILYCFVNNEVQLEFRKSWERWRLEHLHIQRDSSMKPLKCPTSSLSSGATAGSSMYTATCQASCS

His-Gly-Glu-Gly-Thr-Phe-Thr-Ser-Asp-Leu-Ser-Lys-Gln-Met-Glu-Glu-Glu-Ala-Val-Arg-Leu-Phe-Ile-Glu-Trp-Leu-Lys-Asn-Gly-Gly-Pro-Ser-Ser-Gly-Ala-Pro-Pro-Pro-Ser-Cys(PEG50K)-NH2 [NLY01, pegylated [Cys^40]Exendin-4]
biologic activity in vitro relative to Exendin-4 (human recombinant GLP-1R): comparable biologic activity
brain levels ([1]; ten-month-old hA53T Tg mice, 3 mg/kg): reaches high brain levels
blood-brain barrier penetration ([1]; wild type (WT) mice): efficiently penetrates the blood-brain barrier
Triton X-100 insoluble α-syn and p-α-syn ser129, western blot [2, 6]: significantly reduces
α-syn PFF induced reduction in striatal TH immunoreactivity and striatal TH and DAT protein [2, 6]: rescued
p-α-syn ser129 immunoreactivity in striatum, ventral midbrain and TH neurons ([2]; 3 mg/kg s.c. twice a week for five months, from one month after α-syn PFF): significantly reduces
α-syn PFF induced loss of TH and Nissl positive neurons in the SNpc ([2]; 3 mg/kg s.c. twice a week for five months, n=10): prevented
ipsilateral amphetamine induced rotation ([2]; 5 mg/kg amphetamine i.p., six months after α-syn PFF): prevented
α-syn PFF induced GFAP immunoreactivity and GFAP level in the ventral midbrain ([2]; immunohistochemistry and western blot): blocked
α-syn PFF induced mRNA for Il1a, Il1b, Tnfα, C1qa, Il6 in ventral midbrain ([2]; qPCR, n=4): blocked
behavioral deficits in accelerating rotarod test and pole test ([2]; six months after α-syn PFF): significantly reduces the behavioral deficits
contralateral forepaw touches, cylinder test ([2]; six months after α-syn PFF): restored
increase in grooming time and reduction in rearing, cylinder test ([2]; six months after α-syn PFF): restored
Iba-1 immunoreactivity and microglial density in the SNpc ([2]; six months post injection): significantly reduces
prolongation of lifespan (hA53T α-syn Tg mice; 3 mg/kg s.c. twice a week from six months of age, n=20): over 100 days
p-α-syn ser129 immunoreactivity, aggregated α-syn and ubiquitin immunoreactivity (hA53T α-syn Tg mice; 3 mg/kg, brainstem): reduction
microglial and astrocytic activation (Iba-1, GFAP immunoreactivity) (hA53T α-syn Tg mice; brainstem): significantly attenuates
increase of C3 mRNA (hA53T α-syn Tg mice; ten-month-old hA53T α-syn Tg mice): prevented
protection against α-syn PFF induced cell death (alamarBlue, LDH, trypan blue) [3]: fails to protect
uptake of α-syn PFF in microglia (primary microglia): does not interfere
α-syn PFF induced C1q and TNFα release into media, western blot (primary microglia; NLY01 1 µM pretreatment): significantly inhibited
α-syn PFF induced protein levels of IL-1α, TNFα, IL-1ß, C1q, ELISA (primary microglia; NLY01 1 μM pretreatment, MCM 18 hrs after α-syn PFF): reduced
α-syn PFF induced mRNA for Il1a, Il1b, Tnfα, C1qa, Il6, qPCR (primary microglia; NLY01 1 μM pretreatment, α-syn PFF 1 μg/ml): significantly reduces
α-syn PFF induced cytokines (IL-1α, TNFα, IL-1ß, IL-6, leptin), ELISA cytokine array (primary microglia; primary microglia, α-syn PFF 1 µg/ml): reduces
NF-kB pathway (primary microglia; α-syn PFF-induced NF-kB nuclear translocation and phosphorylation): inhibits
α-syn PFF-ACM induced cell death ([4]; NLY01 (1 µM) applied to the α-syn PFF treated microglia, Hoechst/PI, 48 hrs): significantly prevents
p-α-syn ser129 levels induced by α-syn PFF-ACM ([4]; pretreatment of NLY01 in microglia): significantly reduced
α-syn PFF-ACM induced cell death (human DA neurons): significantly prevents
α-syn PFF-MCM induced GFAP (primary astrocytes; NLY01 1 μM, 24 hrs, immunoblot): blocked
induction of A1 astrocytic specific markers (primary astrocytes; NLY01 treatment of microglia, but not that of astrocytes): prevents
α-syn PFF induced A1 astrocyte specific transcripts [5]: prevented
induction of C3 mRNA in isolated astrocytes ([5]; n=4): blocks
